Assay results published in ChEMBL document CHEMBL1121449, “Synthesis and antineoplastic activity of hydroquinone dialdehydes” (J Med Chem, 1980).
Several values for one entry are separate records, joined by “and”; a condition that tells them apart may be missing. Identical values can stand only once.

Tests used:
[1] = test system: Mus musculus; test: Tested for change in body weight from onset to termination at dose of 5 mg/kg; type: functional
Procedure, shortened: (§1)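 Female CD-1 mice inoculated ip with 0.1 mL of 10^7 Sarcoma 180 ascites cells/mL. Drug in 0.9% NaCl with 5% ethanol and Tween 80, serially diluted in saline, given ip once daily for 6 days starting 24 h after implantation. Dose based on mean starting weight. Controls received saline. Weight change recorded from day 0 to day 7, as % change.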

[2] = test system: Mus musculus; test: Tested for mean survival time treated animal not surviving 50 days as a percentage at dose of 10 mg/kg; type: functional
Procedure, shortened: (§2)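 Female CD-1 mice, Sarcoma 180 ascites, 0.1 mL of 10^7 cells/mL given ip. Drug in 0.9% NaCl, 5% ethanol, Tween 80, serially diluted with saline. Dosed ip at 0.5 mL daily for 6 days from 24 h post-implant; daily dose based on starting mean weight. T/C is the mean survival of treated mice dying before 50 days vs controls. Survivors are those alive ≥50 days out of those treated.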

[3] = test system: Mus musculus; test: Tested for mean survival time treated animal not surviving 50 days as a percentage at dose of 20 mg/kg; type: functional; procedure, shortened: as §2
[4] = test system: Mus musculus; test: Tested for mean survival time treated animal not surviving 50 days as a percentage at dose of 5 mg/kg; type: functional; procedure, shortened: as §2
[5] = test system: Mus musculus; test: Tested for change in body weight from onset to termination at dose of 10 mg/kg; type: functional; procedure, shortened: as §1
[6] = test system: Mus musculus; test: Tested for change in body weight from onset to termination at dose of 20 mg/kg; type: functional; procedure, shortened: as §1
[7] = test system: Mus musculus; test: Tested for number of animal surviving at least 50 days out of 10 animal treated at dose of 10 mg/kg; type: functional; procedure, shortened: as §2
[8] = test system: Mus musculus; test: Tested for number of animal surviving at least 50 days out of 10 animal treated at dose of 20 mg/kg; type: functional; procedure, shortened: as §2
[9] = test system: Mus musculus; test: Tested for number of animal surviving at least 50 days out of 10 animal treated at dose of 5 mg/kg; type: functional; procedure, shortened: as §2
[10] = Tested for inhibition of growth of sarcoma 180 cells in culture; type: functional, cell-based; details: Mus musculus
Procedure, shortened: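 Sarcoma 180 cells in suspension in Fischer's medium with 10% horse serum and penicillin/streptomycin, seeded at 10^4 cells/mL. Drug added from 10× stocks in 10% Me2SO/PBS, final 1–100 μM. Control cultures contained 1% Me2SO. Triplicate Coulter counts at 24, 48 and 72 h. IC50 read from a plot of inhibition of cell-number increase at 72 h versus concentration.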

[11] = test system: Mus musculus; test: Tested for change in body weight of Mice bearing Ehrlich carcinoma from onset to termination at dose of 5 mg/kg; type: functional
Procedure, shortened: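 Female CD-1 mice given ip implants of Ehrlich carcinoma (0.1 mL of 10^7 cells/mL). Drug in saline containing 5% ethanol and Tween 80, injected ip once daily for 6 consecutive days from 24 h post-implant. Controls received 0.9% NaCl. % body weight change measured between tumor implantation (day 0) and day 7.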

[12] = test system: Mus musculus; test: Tested for change in body weight of Mice bearing […] 755 from onset to termination at dose of 10 mg/kg; type: functional
Procedure, shortened: (§3)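 Adenocarcinoma 755 implanted ip (0.1 mL of 10^7 cells/mL) in female AKD2F1 mice. Daily ip dosing for 6 days beginning 24 h after implantation, vehicle 0.9% NaCl/5% ethanol/Tween 80, lower doses by saline dilution. Control mice received saline. Weight difference between day 0 and day 7 taken as % change and used as a toxicity measure.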

[13] = test system: Mus musculus; test: Tested for change in body weight of Mice bearing […] 755 from onset to termination at dose of 20 mg/kg; type: functional; procedure, shortened: as §3
[14] = test system: Mus musculus; test: Tested for change in body weight of Mice bearing […] 755 from onset to termination at dose of 5 mg/kg; type: functional; procedure, shortened: as §3
[15] = test system: Mus musculus; test: Tested for mean survival time of Mice bearing Ehrlich carcinoma not surviving 50 days as a percentage at dose of 10 mg/kg; type: functional
Procedure, shortened: (§4)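 Female CD-1 mice, Ehrlich ascites carcinoma, 0.1 mL of 10^7 cells/mL given ip. Drug in 0.9% NaCl with 5% ethanol and trace Tween 80, serially diluted with saline. Dosed ip at 0.5 mL once daily for 6 days from 24 h post-implant; saline controls. T/C is the mean survival of treated mice dying before 50 days as % of controls. Survivors are those alive ≥50 days.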

[16] = test system: Mus musculus; test: Tested for mean survival time of Mice bearing Ehrlich carcinoma not surviving 50 days as a percentage at dose of 20 mg/kg; type: functional; procedure, shortened: as §4
[17] = test system: Mus musculus; test: Tested for mean survival time of Mice bearing Ehrlich carcinoma not surviving 50 days as a percentage at dose of 5 mg/kg; type: functional; procedure, shortened: as §4
[18] = test system: Mus musculus; test: Tested for mean survival time of Mice bearing […] 755 not surviving 50 days as a percentage at dose of 20 mg/kg; type: functional
Procedure, shortened: (§5)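 Female AKD2F1 mice, adenocarcinoma 755, 0.1 mL of 10^7 cells/mL given ip. Vehicle 0.9% NaCl/5% ethanol/Tween 80, serially diluted with saline. Dosed ip at 0.5 mL once daily for 6 consecutive days starting 24 h post-implant; saline controls. T/C is the mean survival of non-50-day survivors as % of controls. Survivors are those alive ≥50 days.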

[19] = test system: Mus musculus; test: Tested for mean survival time of Mice bearing […] 755 not surviving 50 days as a percentage at dose of 5 mg/kg; type: functional; procedure, shortened: as §5
[20] = test system: Mus musculus; test: Tested for mean survival time treated animal not surviving 50 days as a percentage at dose of 15 mg/kg; type: functional; procedure, shortened: as §2
[21] = test system: Mus musculus; test: Tested for mean survival time treated animal not surviving 50 days as a percentage at dose of 2.5 mg/kg; type: functional; procedure, shortened: as §2
[22] = test system: Mus musculus; test: Tested for change in body weight from onset to termination at dose of 15 mg/kg; type: functional; procedure, shortened: as §1
[23] = test system: Mus musculus; test: Tested for change in body weight from onset to termination at dose of 2.5 mg/kg; type: functional; procedure, shortened: as §1
[24] = test system: Mus musculus; test: Tested for Mice bearing […] 755 surviving at least 50 days out of 5 animal treated at dose of 10 mg/kg; type: functional; procedure, shortened: as §5
[25] = test system: Mus musculus; test: Tested for Mice bearing […] 755 surviving at least 50 days out of 5 animal treated at dose of 20 mg/kg; type: functional; procedure, shortened: as §5
[26] = test system: Mus musculus; test: Tested for Mice bearing […] 755 surviving at least 50 days out of 5 animal treated at dose of 5 mg/kg; type: functional; procedure, shortened: as §5
[27] = test system: Mus musculus; test: Tested for number of animal surviving at least 50 days out of 10 animals treated at dose of 2.5 mg/kg; type: functional; procedure, shortened: as §2
[28] = test system: Mus musculus; test: Tested for number of animal surviving at least 50 days out of 10 animals treated at dose of 20 mg/kg; type: functional; procedure, shortened: as §2
[29] = test system: Mus musculus; test: Tested for number of animal surviving at least 50 days out of 15 animals treated at dose of 15 mg/kg; type: functional; procedure, shortened: as §2
[30] = test system: Mus musculus; test: Tested for number of animal surviving at least 50 days out of 30 animals treated at dose of 10 mg/kg; type: functional; procedure, shortened: as §2
[31] = test system: Mus musculus; test: Tested for number of animal surviving at least 50 days out of 30 animals treated at dose of 5 mg/kg; type: functional; procedure, shortened: as §2
[32] = test system: Mus musculus; test: Tested for Mice bearing Ehrlich carcinoma surviving at least 50 days out of 10 animal treated at dose of 10 mg/kg; type: functional; procedure, shortened: as §4
[33] = test system: Mus musculus; test: Tested for Mice bearing Ehrlich carcinoma surviving at least 50 days out of 10 animal treated at dose of 20 mg/kg; type: functional; procedure, shortened: as §4
[34] = test system: Mus musculus; test: Tested for Mice bearing Ehrlich carcinoma surviving at least 50 days out of 10 animal treated at dose of 5 mg/kg; type: functional; procedure, shortened: as §4
[35] = test system: Mus musculus; test: Tested for mean survival time treated animal not surviving 50 days as a percentage at dose of 1.25 mg/kg; type: functional; procedure, shortened: as §2
[36] = test system: Mus musculus; test: Tested for change in body weight from onset to termination at dose of 1.25 mg/kg; type: functional; procedure, shortened: as §1
[37] = test system: Mus musculus; test: Tested for number of animal surviving at least 50 days out of 5 animal treated at dose of 1.25 mg/kg; type: functional; procedure, shortened: as §2
[38] = test system: Mus musculus; test: Tested for number of animal surviving at least 50 days out of 5 animal treated at dose of 15 mg/kg; type: functional; procedure, shortened: as §2
[39] = test system: Mus musculus; test: Tested for number of animal surviving at least 50 days out of 5 animal treated at dose of 2.5 mg/kg; type: functional; procedure, shortened: as §2
[40] = test system: Mus musculus; test: Tested for mean survival time of Mice bearing […] 755 not surviving 50 days as a percentage at dose of 10 mg/kg; type: functional; procedure, shortened: as §5
[41] = test system: Mus musculus; test: Tested for number of animal surviving at least 50 days out of 10 animal treated at dose of mg/kg; type: functional; procedure, shortened: as §2

Structure (SMILES)	Activity [1] [%]	Activity [2] [%]	Activity [3] [%]	Activity [4] [%]	Activity [5] [%]	Activity [6] [%]	Survivors [7]	Survivors [8]	Survivors [9]	IC50 [10] [µM]	Activity [11] [%]	Activity [12] [%]	Activity [13] [%]	Activity [14] [%]	Activity [15] [%]	Activity [16] [%]	Activity [17] [%]	Activity [18] [%]	Activity [19] [%]	Activity [20] [%]	also measured
COc1c(C)c(C)c(OC)c(C=O)c1C=O	15	96	103	81	15	11	0	0	0	97	–	–	–	–	–	–	–	–	–	–	–
Cc1c(C)c(O)c(C=O)c(C=O)c1O	6	195	91	182	1	-4	–	–	–	26	21	-13	-11	-2	125	127	120	138	27	148	Mean survival time, treated vs control (T/C) [21]: 128%; Activity [22]: -3%; Activity [23]: 23%; Survivors [24]: 5; Survivors [25]: 2; Survivors [26]: 4; Survivors [27]: 0; Survivors [28]: 0; Survivors [29]: 0; Survivors [30]: 3; Survivors [31]: 3; Survivors [32]: 2; Survivors [33]: 3; Survivors [34]: 0
COc1c(C)c(C)c(O)c(C=O)c1C=O	–	–	–	–	–	–	–	–	–	37	–	–	–	–	–	–	–	–	–	–	–
O=Cc1c(C=O)c(O)c2ccccc2c1O	14	90	76	93	17	1	0	0	0	66	–	–	–	–	–	–	–	–	–	64	Activity [35]: 81%; Mean survival time, treated vs control (T/C) [21]: 81%; Activity [36]: 16%; Activity [22]: 0%; Activity [23]: 14%; Survivors [37]: 0; Survivors [38]: 1; Survivors [39]: 0
CC(=O)Oc1c(C)c(C)c(OC(C)=O)c2c1C(OC(C)=O)OC2OC(C)=O (stereo unspecified)	5	149	109	109	–	–	–	0	0	< 25	4	-15	-14	-7	195	222	168	38	59	–	Activity [40]: 16%; Activity ([5]; 10 mg/kg): -6% and -4%; Survivors [24]: 4; Survivors [25]: 1; Survivors [26]: 3; Survivors [41]: 0; Survivors [33]: 3; Survivors [34]: 2
Cc1c(C)c(O)c(C)c(C)c1O [DUROHYDROQUINONE]	–	–	–	–	–	–	–	–	–	12	–	–	–	–	–	–	–	–	–	–	–
